# Test results reported in ChEMBL document CHEMBL4152256, “Structure-activity relationship of new antimalarial 1-aryl-3-susbtituted propanol derivatives: Synthesis, preliminary toxicity profiling, parasite life cycle stage studies, target exploration, and targeted delivery” (Eur J Med Chem, 2018).
# pIC50: −log10 of the molar value. Calls of active or inactive are those of the source. No cut-off for these calls is given here.
# Experiments:
# [1] = Genotoxicity in Salmonella typhimurium TA1535 harboring pSK1002 assessed as survival at 0.0002 mg/ml in absence of Sprague-Dawley rat liver S9 fraction after by SOS/umu assay relative to control; type: toxicity, organism-based; settings: salmonella enterica subsp. enterica serovar typhimurium, read-out: Survival
# [2] = Genotoxicity in Salmonella typhimurium TA1535 harboring pSK1002 assessed as survival at 0.004 mg/ml in absence of Sprague-Dawley rat liver S9 fraction after by SOS/umu assay relative to control; type: toxicity, organism-based; settings: salmonella enterica subsp. enterica serovar typhimurium, read-out: Survival
# [3] = Genotoxicity in Salmonella typhimurium TA1535 harboring pSK1002 assessed as survival at 0.004 mg/ml in presence of Sprague-Dawley rat liver S9 fraction after by SOS/umu assay relative to control; type: toxicity, organism-based; settings: salmonella enterica subsp. enterica serovar typhimurium, read-out: Survival
# [4] = Genotoxicity in Salmonella typhimurium TA1535 harboring pSK1002 assessed as umu gene induction at 0.0002 mg/ml in presence of Sprague-Dawley rat liver S9 fraction after by SOS/umu assay relative to control; type: toxicity, organism-based; settings: salmonella enterica subsp. enterica serovar typhimurium, read-out: FC
# [5] = Genotoxicity in Salmonella typhimurium TA1535 harboring pSK1002 assessed as survival at 0.0005 mg/ml in presence of Sprague-Dawley rat liver S9 fraction after by SOS/umu assay relative to control; type: toxicity, organism-based; settings: salmonella enterica subsp. enterica serovar typhimurium, read-out: Survival
# [6] = Genotoxicity in Salmonella typhimurium TA1535 harboring pSK1002 assessed as umu gene induction at 0.002 mg/ml in absence of Sprague-Dawley rat liver S9 fraction after by SOS/umu assay relative to control; type: toxicity, organism-based; settings: salmonella enterica subsp. enterica serovar typhimurium, read-out: FC
# [7] = Genotoxicity in Salmonella typhimurium TA1535 harboring pSK1002 assessed as survival at 0.001 mg/ml in absence of Sprague-Dawley rat liver S9 fraction after by SOS/umu assay relative to control; type: toxicity, organism-based; settings: salmonella enterica subsp. enterica serovar typhimurium, read-out: Survival
# [8] = Genotoxicity in Salmonella typhimurium TA1535 harboring pSK1002 assessed as survival at 0.002 mg/ml in presence of Sprague-Dawley rat liver S9 fraction after by SOS/umu assay relative to control; type: toxicity, organism-based; settings: salmonella enterica subsp. enterica serovar typhimurium, read-out: Survival
# [9] = Selectivity index, ratio of CC50 for human HepG2A16 cells by MTT assay to IC50 for multidrug-resistant Plasmodium falciparum FCR-3; type: toxicity; settings: HepG2A16 cells, read-out: Ratio CC50/IC50
# Method in brief: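 HepG2-A16 human hepatoma cells were tested by MTT viability assay to give CC50. Blood-stage activity was measured against the multidrug-resistant P. falciparum FCR-3 strain by [3H]-hypoxanthine incorporation to give IC50. SI = CC50 HepG2 / FCR-3 IC50.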
# [10] = Solubility of the compound in DSPC:cholesterol:DSPE-PEG2000-Mal:DOPE-Rho lipid mixture at 250 uM; type: physicochemical
# Method in brief: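 Compound added at 250 µM drug to the initial liposome lipid mixture (10 mM total lipid); precipitation and UV-visible absorbance above 300 nm assessed after encapsulation, removal of unencapsulated material and extraction with 1% w/v SDS in RPMI-A.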
# [11] = tested on: Plasmodium falciparum; assay: Antiplasmodial activity against multidrug-resistant Plasmodium falciparum FCR-3 by [3H]-hypoxanthine incorporation assay; type: functional, organism-based, FCR-3/Gambia; settings: Plasmodium falciparum, FCR-3/Gambia
# Method in brief: (§1)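 Blood-stage P. falciparum 3D7 and FCR-3 were tested by a modified [3H]-hypoxanthine incorporation assay. Chloroquine was the reference in all runs.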
# [12] = Genotoxicity in Salmonella typhimurium TA1535 harboring pSK1002 assessed as umu gene induction at 0.001 mg/ml in presence of Sprague-Dawley rat liver S9 fraction after by SOS/umu assay relative to control; type: toxicity, organism-based; settings: salmonella enterica subsp. enterica serovar typhimurium, read-out: FC
# [13] = Genotoxicity in Salmonella typhimurium TA1535 harboring pSK1002 assessed as umu gene induction at 0.002 mg/ml in presence of Sprague-Dawley rat liver S9 fraction after by SOS/umu assay relative to control; type: toxicity, organism-based; settings: salmonella enterica subsp. enterica serovar typhimurium, read-out: FC
# [14] = Genotoxicity in Salmonella typhimurium TA1535 harboring pSK1002 assessed as umu gene induction at 0.0002 mg/ml in absence of Sprague-Dawley rat liver S9 fraction after by SOS/umu assay relative to control; type: toxicity, organism-based; settings: salmonella enterica subsp. enterica serovar typhimurium, read-out: FC
# [15] = Genotoxicity in Salmonella typhimurium TA1535 harboring pSK1002 assessed as umu gene induction at 0.004 mg/ml in absence of Sprague-Dawley rat liver S9 fraction after by SOS/umu assay relative to control; type: toxicity, organism-based; settings: salmonella enterica subsp. enterica serovar typhimurium, read-out: FC
# [16] = Genotoxicity in Salmonella typhimurium TA1535 harboring pSK1002 assessed as umu gene induction at 0.0005 mg/ml in presence of Sprague-Dawley rat liver S9 fraction after by SOS/umu assay relative to control; type: toxicity, organism-based; settings: salmonella enterica subsp. enterica serovar typhimurium, read-out: FC
# [17] = Genotoxicity in Salmonella typhimurium TA1535 harboring pSK1002 assessed as survival at 0.002 mg/ml in absence of Sprague-Dawley rat liver S9 fraction after by SOS/umu assay relative to control; type: toxicity, organism-based; settings: salmonella enterica subsp. enterica serovar typhimurium, read-out: Survival
# [18] = Genotoxicity in Salmonella typhimurium TA1535 harboring pSK1002 assessed as survival at 0.001 mg/ml in presence of Sprague-Dawley rat liver S9 fraction after by SOS/umu assay relative to control; type: toxicity, organism-based; settings: salmonella enterica subsp. enterica serovar typhimurium, read-out: Survival
# [19] = Cytotoxicity against human HepG2A16 cells by MTT assay; type: cell-based; settings: HepG2A16 cells
# Method in brief: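 MTT viability assay on HepG2-A16 cells, giving CC50 values.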
# [20] = Genotoxicity in Salmonella typhimurium TA1535 harboring pSK1002 assessed as umu gene induction at 0.004 mg/ml in presence of Sprague-Dawley rat liver S9 fraction after by SOS/umu assay relative to control; type: toxicity, organism-based; settings: salmonella enterica subsp. enterica serovar typhimurium, read-out: FC
# [21] = tested on: Plasmodium falciparum; assay: Antiplasmodial activity against chloroquine-sensitive Plasmodium falciparum 3D7 by [3H]-hypoxanthine incorporation assay; type: functional, organism-based; settings: Plasmodium falciparum, 3D7; method in brief: as §1
# [22] = Genotoxicity in Salmonella typhimurium TA1535 harboring pSK1002 assessed as umu gene induction at 0.001 mg/ml in absence of Sprague-Dawley rat liver S9 fraction after by SOS/umu assay relative to control; type: toxicity, organism-based; settings: salmonella enterica subsp. enterica serovar typhimurium, read-out: FC
# [23] = tested on: Plasmodium berghei; assay: Antiplasmodial activity against Plasmodium berghei ANKA infected in mouse assessed as mouse survival time at 50 mg/kg/day, po for 4 consecutive days starting from 2 hrs post infection by MSF assay; type: functional
# Method in brief: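 Swiss male mice (20 ± 2 g) infected i.p. with 10^7 P. berghei ANKA parasitized cells in 0.1 mL 0.9% saline (day 0). Oral dosing began 2 h post-infection and continued daily on days 0–3, five mice per batch. Test drugs were given at 50 mg/kg/day in water:DMSO and chloroquine diphosphate at 3 mg/kg/day; a vehicle control was included. Survival was checked daily, and parasitemia was read on day 4 by modified MSF assay.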
# [24] = Genotoxicity in Salmonella typhimurium TA1535 harboring pSK1002 assessed as survival at 0.0002 mg/ml in presence of Sprague-Dawley rat liver S9 fraction after by SOS/umu assay relative to control; type: toxicity, organism-based; settings: salmonella enterica subsp. enterica serovar typhimurium, read-out: Survival
# [25] = Genotoxicity in Salmonella typhimurium TA1535 harboring pSK1002 assessed as survival at 0.0005 mg/ml in absence of Sprague-Dawley rat liver S9 fraction after by SOS/umu assay relative to control; type: toxicity, organism-based; settings: salmonella enterica subsp. enterica serovar typhimurium, read-out: Survival
# [26] = tested on: Plasmodium berghei; assay: Antiplasmodial activity against Plasmodium berghei ANKA infected in mouse assessed as inhibition of parasitemia at 50 mg/kg/day, po for 4 consecutive days starting from 2 hrs post infection by MSF assay relative to control; type: functional
# Method in brief: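 Swiss male mice (20 ± 2 g) infected ip with 10^7 P. berghei ANKA parasitized cells (day 0). Five per group dosed orally 2 h after infection and daily on days 0–3. Test compounds at 50 mg/kg/day in water:DMSO; chloroquine diphosphate at 3 mg/kg/day; vehicle controls. Parasitemia measured on day 4 by MSF assay; survival checked daily.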
# [27] = Genotoxicity in Salmonella typhimurium TA1535 harboring pSK1002 assessed as umu gene induction at 0.0005 mg/ml in absence of Sprague-Dawley rat liver S9 fraction after by SOS/umu assay relative to control; type: toxicity, organism-based; settings: salmonella enterica subsp. enterica serovar typhimurium, read-out: FC
# [28] = tested on: Plasmodium falciparum; assay: Antiplasmodial activity against Plasmodium falciparum FCR-3 sporozoites infected in human primary hepatocytes treated simultaneously with infection by DAPI staining based HCS analysis; type: functional, organism-based, FCR-3/Gambia; settings: Plasmodium falciparum, FCR-3/Gambia; read-out: IC50
# [29] = tested on: Plasmodium berghei; assay: Antiplasmodial activity against GFP-fused Plasmodium berghei sporozoites infected in human HepG2A16 cells treated simultaneously with infection by fluorescence microscopic analysis; type: functional, organism-based; settings: Plasmodium berghei, HepG2A16; read-out: IC50
# Method in brief: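 HepG2-A16 cells (3 × 10^4/well, collagen-coated) infected with PbGFP sporozoites (5 × 10^3 to 1 × 10^4/well) and treated at the same time. Top concentration 10 µg/mL in DMEM, seven serial dilutions. Medium and compound renewed at 3 h and every 24 h. After 40 h at 37 °C: methanol fixation, anti-Plasmodium Hsp70 immunolabeling, Alexa 594 secondary, DAPI; high-content imaging.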
# [30] = Selectivity index, ratio of CC50 for human HepG2A16 cells to IC50 for GFP-fused Plasmodium berghei sporozoites infected in human HepG2A16 cells; type: toxicity, cell-based; settings: read-out: Ratio CC50/IC50
# Method in brief: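 HepG2-A16 cells were grown at 3 × 10^4 per well on collagen and infected with GFP P. berghei sporozoites (5 × 10^3 to 1 × 10^4 per well) from A. stephensi salivary glands. Compounds were added at infection, from 10 µg/mL top plus seven serial dilutions, and refreshed at 3 h and then every 24 h. After 40 h at 37 °C, EEFs were methanol-fixed, anti-Hsp70 immunolabelled and counted by high-content imaging. SI = HepG2 CC50 / liver-stage IC50.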
# [31] = Selectivity index, ratio of CC50 for human primary hepatocytes to IC50 for Plasmodium falciparum FCR-3 sporozoites infected in human primary hepatocytes; type: toxicity, cell-based; settings: read-out: Ratio CC50/IC50
# Method in brief: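 Primary human hepatocytes were plated at 8 × 10^4 per well on collagen and infected with P. falciparum sporozoites (2.5 × 10^4 per well). Compounds were given at infection from 10 µg/mL plus seven dilutions, refreshed every 24 h, for 8 days. EEFs were read by Hsp70 immunostaining. […] Two independent experiments were run.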
# [32] = Cytotoxicity against human primary hepatocytes after 48 hrs by MTT assay; type: cell-based, Hepatocyte
# Method in brief: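 Primary human hepatocytes seeded at 2 × 10^5/well and grown 24 h at 37 °C, 5% CO2. Compound dilutions added in triplicate for 48 h. MTT (2 mg/mL) added for 4 h, then DMSO for 20 min; absorbance read at 550 nm. Untreated and diluent controls included; CC50 calculated.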
smiles,measurement,setting,value
OC(CCN1CCN(C(c2ccccc2)c2ccccc2)CC1)c1ccc(F)cc1 (centres undefined),viability at 0.0002 mg/ml,[1],102%
same,viability at 0.004 mg/ml,[2],97.8%
same,viability at 0.004 mg/ml,[3],87%
same,fold induction at 0.0002 mg/ml,[4],1
same,viability at 0.0005 mg/ml,[5],86.4%
same,fold induction at 0.002 mg/ml,[6],1.5
same,viability at 0.001 mg/ml,[7],94.9%
same,viability at 0.002 mg/ml,[8],89.6%
same,selectivity ratio,[9],406
same,solubility,[10],Insoluble
same,pIC50,[11],6.21
same,fold induction at 0.001 mg/ml,[12],1
same,fold induction at 0.002 mg/ml,[13],1.1
same,fold induction at 0.0002 mg/ml,[14],1.1
same,fold induction at 0.004 mg/ml,[15],1
same,fold induction at 0.0005 mg/ml,[16],1.1
same,viability at 0.002 mg/ml,[17],95.9%
same,viability at 0.001 mg/ml,[18],95.7%
same,CC50,[19],252000 nM
same,fold induction at 0.004 mg/ml,[20],1
same,pIC50,[21],5.97
same,fold induction at 0.001 mg/ml,[22],1
same,MSD,[23],8 days
same,viability at 0.0002 mg/ml,[24],101%
same,viability at 0.0005 mg/ml,[25],100%
same,inhibition,[26],inactive
same,fold induction at 0.0005 mg/ml,[27],1
COc1cc(NC(C)CCCN)c2ncccc2c1 (centres undefined) [PRIMAQUINE],pIC50,[28],6.40
same,pIC50,[29],5.44
same,pIC50,[11],5.93
same,selectivity ratio,[30],32.9
same,selectivity ratio,[31],135
same,CC50 at 48 h,[32],54000 nM
same,CC50,[19],120000 nM
